# Bioassay records from PubChem BioAssay.
# Only some compounds are listed: those with a hit (about 4.1% of all), similar ones and a draw of the others.
# KCNQ1 pot – potentiates or activates the human KCNQ1 potassium channel. CHO-K1 KCNQ1, thallium flux FluxOR fluorescence; stronger effect = higher value. B-score at 10 µM. hit rate 0.35% among 310,000;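 active = fluorescence ratio B-score, a plate-corrected score, at least three library SD, with initial intensity B-score within 5 SD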
#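 Assay system: CHO-K1 cells stably expressing KCNQ1; Medium: assay buffer with matched DMSO; Also added: K+/Tl+ depolarizing stimulus; Dosing: single dose; Timing: dye 90 min, compound 20 min, room temperature; Measured by: kinetic FluxOR thallium fluorescence, 10-s 1-Hz baseline, 110-s post-stimulus read; Read-out: peak-minus-minimum fluorescence over initial fluorescence, negative-control normalized, B-scored.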
# KCNK9 block – blocks the human KCNK9 two-pore domain potassium channel | Q9NPC2 | HEK293 KCNK9, FluxOR thallium flux fluorescence; stronger effect = lower value | B-score at 10 µM | hit rate 1.2% among 310,000;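 active = ratio B-score over 3 SD below the library mean, with starting fluorescence within 5 SD of its mean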;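 also: negative B-score means less thallium flux so channel inhibition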
# KCNQ1 inh – human KCNQ1 channel inhibition; P51787; CHO-K1 KCNQ1, FluxOR thallium flux fluorescence; stronger effect = higher value; B-score at 10 µM; hit rate 1.3% among 310,000; AID 2642;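 active = compounds whose thallium flux B-score, printed positive for inhibition, exceeds three library SD while starting fluorescence stays within three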;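 also: channel opened by potassium depolarization with thallium stimulus after 20 min compound exposure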
# KCNK3 block – human KCNK3 channel inhibition, primary screen | B-score at 10 µM | AID 602410 | hit rate 0.84% among 340,000 | CHO-KCNK3 thallium flux, FluxOR fluorescence; stronger effect = lower value | O14649;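 active = B-score under library mean minus 4 SD, starting fluorescence ratio at most library mean plus 5 SD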;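 also: more negative B-score means stronger inhibition of thallium flux through KCNK3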
# hERG protect – compounds protecting human hERG from proarrhythmic drug block. Q12809. CHO-hERG, FluxOR thallium flux, dofetilide IC70 present. activation (rescue from dofetilide block), less the hit threshold, % at 10 µM. hit rate 0.51% among 310,000;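 active = activation above the mean of controls blocked by dofetilide plus 5 SD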;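 also: thallium influx through hERG after potassium depolarization seen as dye fluorescence rise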
# KCC2 mod – modulators of human KCC2 chloride dependent transport. Q9H2X9. B-score of Tl+ flux slope (higher = more flux/activation; lower = inhibition) at 10 µM. hit rate 2.2% among 190,000. KCC2 cells, thallium flux FluoZin-2 fluorescence;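 active = thallium flux slope and its plate-corrected score both differing from the plate sample mean at a set confidence after two filtering rounds, in either direction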;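 also: slope of fluorescence scaled to starting intensity during 10 to 20 s after thallium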
# Numbers stand for hits; . = inactive; / = no result given.
SMILES,KCNQ1 pot,KCNK9 block,KCNQ1 inh,KCNK3 block,hERG protect,KCC2 mod
Cc1ccc2c(CN3CCN(S(=O)(=O)c4ccccc4C(F)(F)F)CC3)cc(=O)oc2c1C,/,/,/,.,/,/
CN(CCCNC(=O)CCCOc1cc(=O)n(C)c2ccccc12)Cc1ccccc1,8,.,.,.,.,.
Nc1cc(C(Cl)=C(Cl)Cl)c(S(N)(=O)=O)cc1S(N)(=O)=O,/,/,/,.,/,/
COc1ccc(CCC(=O)Nc2cc(S(=O)(=O)N3CCCCC3)ccc2N(C)C)cc1,/,/,/,.,/,/
CC(NC(=S)NC(=O)c1ccccc1Br)c1ccccc1 (stereo not given),8,.,.,.,.,/
CCOC(=O)Cc1nnn(CC(=O)OCC)n1,.,.,.,.,.,.
O=C1/C(=C/c2cccc(O)c2)SC(=S)N1CC1CCCO1 (stereo not given),.,.,.,.,.,.
N#Cc1cn(CCOc2ccccc2F)c2ccccc12,.,-7.53,.,.,.,.
N#Cc1ccsc1NC(=O)CN1CCN(c2ccccc2)CC1,.,.,.,.,8.6,.
Cc1ccsc1/C=N/NC(=O)c1ccc(Cn2cc(Br)cn2)o1,.,.,.,.,.,/
O=C1C2CC=CCC2C(=O)N1c1ccc(Cc2ccncc2)cc1 (stereo not given),.,.,.,.,5.0,.
COc1cccc(-c2nc(N3CCCCC3C)c3ccccc3n2)c1O (stereo not given),.,.,8,.,.,.
CCCCNC(=O)c1ccc2c(=O)n(CCCOCC)c(=S)[nH]c2c1,.,.,.,.,.,.
COc1cccc(OC)c1C(=O)OCC(=O)N1CCC(Cc2ccccc2)CC1,/,/,/,.,/,/
O=C(NN=C1CCCC1)c1cccc(Br)c1,.,.,.,.,.,/
CCc1nn(CC(=O)NCCC2=CCCCC2)c(=O)c2cc3cc(F)ccc3n12,.,.,.,.,.,/
CSc1ccc(CN(C)CC(=O)N(C)CC(=O)Nc2ccccc2Br)cc1,/,/,/,.,/,/
CCc1ccc(-c2cc(C)no2)cc1S(=O)(=O)N1CCN(c2cccc(C)c2C)CC1,.,.,.,.,.,/
Cc1cc2c(=O)n(CC(=O)N3CCN(c4ccccc4)CC3)cnc2s1,/,/,/,.,/,.
CNc1c([N+](=O)[O-])cnn1-c1ccc(Cl)cc1,.,-7.9,.,.,.,.
CC(C)CC(=O)Nc1ccc2c(c1)nc(CCN1CCOCC1)n2C,.,.,.,.,.,/
O=C(Nc1nnc(C2=COCCO2)o1)c1ccc(F)cc1,.,.,.,.,.,/
O=C(NC(=S)NCc1ccco1)c1ccc([N+](=O)[O-])cc1,/,/,/,.,/,/
CCCc1cc(-c2nc(-c3ccc(Cl)cc3)cs2)ccn1,.,-6.61,.,.,.,.
COc1ccc(-n2cc(-c3ccccc3)[nH]c2=S)cc1,.,.,.,.,.,18
SMILES,KCNQ1 pot,KCNK9 block,KCNQ1 inh,KCNK3 block,hERG protect,KCC2 mod
COc1ccc(C[C@H]2CN3C(=NC[C@@H]3Cc3ccccc3)N2CCNC(=O)c2ccc(C)c(Br)c2)cc1,.,.,9,.,.,.
CCOC(=O)c1c(NC(=O)C2C3C=CC(C3)C2C(=O)O)sc2c1CCC(CC)C2 (stereo not given),.,.,.,.,.,-5.8
CCCc1cc(=O)[nH]c(SCc2ccc(F)cc2)n1,.,.,.,.,.,.
Cc1ccc2nc(Nc3ccc(C)c(C)c3)c3nncn3c2c1,.,.,.,.,.,/
CCc1[nH]nc2c1C(c1ccc(Br)s1)C(C#N)=C(N)O2 (stereo not given),/,/,/,.,/,-4.44
Cc1nc(NCCc2ccc(O)cc2)c2nnn(Cc3ccccc3)c2n1,.,.,.,.,9.1,/
CCOC(=O)NC1(C(F)(F)F)C(=O)NC(C)=C1C(=O)OC (stereo not given),.,.,.,.,4.9,.
CCC(=O)Nc1ccc(N2CCN(C(=O)c3ccco3)CC2)c(Cl)c1,.,.,.,.,.,/
Cc1ccc(-c2nc(CN(CC3CCC3)CC3CCCO3)c(C)o2)s1 (stereo not given),.,-7.14,.,.,.,.
Cc1ccc(C(=O)NCC(c2ccco2)N2CCc3ccccc3C2)cc1C (stereo not given),.,.,.,.,.,/
CN1C(=O)/C(=C/c2ccc(O)c([N+](=O)[O-])c2)N(C)C1=S,.,.,.,.,.,.
NNC(=O)Cn1c(COc2ccc(Cl)cc2)nc2ccccc21,.,.,.,.,.,.
CC1(C)CC(=O)C2=C(C1)OC1=C(C(=O)CC(C)(C)C1)C2c1ccc(O)cc1O,.,-7.01,7,.,.,/
CSC(=NC#N)N1CCN(C(=NC#N)SC)CC1,.,.,.,.,.,.
CC(C)(C)c1ccccc1OCCOCCSc1ncccn1,.,-7.5,.,.,.,/
COC(=O)c1cc(-c2ccc(S(=O)(=O)N3CCCC(C)C3)cc2)c(C(F)(F)F)s1 (stereo not given),.,.,6,.,.,.
COc1cc(OC)c(OC)cc1CNC(=O)c1cc(=O)c2ccccc2o1,9,.,.,.,.,/
O=C(NC(=S)NCCC1=CCCCC1)c1cncc(Br)c1,.,.,.,.,.,15
O=C1/C(=C/Nc2ccc3c(c2)OCO3)CCc2ccccc21,.,.,6,.,.,.
O=C(CNC(=O)c1ccccc1F)N/N=C/c1cc(Br)ccc1OCc1ccccc1,.,-6.61,.,.,.,.
CC(C)CN1C(=O)/C(=C/c2cccs2)NC1=S,55,.,.,.,48.7,39.7
CC(=O)Nc1ccc(CCCCc2ccc(NC(C)=O)cc2)cc1,/,/,/,.,/,/
O=C(Cn1c(-c2ccccc2Cl)nc2ccccc21)Nc1cccc(Cl)c1,.,-7.5,.,.,.,.
C=CC1=CCN(S(=O)C(C)(C)C)[C@H]1CCO (stereo not given in full),/,/,/,.,/,/
O=S(=O)(CS(=O)(=O)c1ccccc1)c1ccccc1,/,/,/,.,/,/
SMILES,KCNQ1 pot,KCNK9 block,KCNQ1 inh,KCNK3 block,hERG protect,KCC2 mod
Oc1c(CN2CCOCC2)cc(-c2ccccc2)cc1CN1CCOCC1,.,.,.,.,35.0,.
Cc1noc(C)c1C(=O)N1CCCC(C(=O)c2ccc(Cl)cc2)C1 (stereo not given),.,.,.,.,.,.
O=C(CNC(=O)c1ccccc1)OCCOc1cccc(Cl)c1,.,.,.,.,.,/
O=c1c2cc(Br)ccc2nc(-c2ccccc2)n1O,11,.,.,.,16.9,/
CCCC(C)c1oc(=O)cc(O)c1C (stereo not given),/,/,/,.,/,/
OC(CCN1CCOCC1)c1ccccc1 (stereo not given),.,.,.,.,9.3,/
O=C(CSc1n[nH]c(-c2ccc(S(=O)(=O)N3CCCCC3)cc2)n1)Nc1nccs1,.,.,.,.,6.5,/
